Results from ChEMBL document CHEMBL3817745, “Structure-Activity Relationship for the 4(3H)-Quinazolinone Antibacterials” (J Med Chem, 2016).
Converted amounts (≈) assume the structure as drawn. The source made the active and inactive calls. The rule behind the calls is not given here.

Legend:
[1] = Plasma concentration in ICR mouse neutropenic thigh model of methicillin-resistant Staphylococcus aureus NRS70 infection at 20 mg/kg, sc tid administered every 8 hrs starting from 1 hr post infection and measured 7 hrs post last dose by UPLC analysis; type: ADME, organism-based
Outline: (§1)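 Neutropenic thigh model (cyclophosphamide 200 mg/kg ip, NRS70 im), sc doses at 1, 9 and 17 h; at 24 h cardiac blood and uninfected thigh taken (n = 8 per group); thigh homogenate supernatant and plasma acetonitrile-quenched with internal standard, analysed by UPLC with MRM detection.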

[2] = test system: Staphylococcus aureus; test: Antibacterial activity against methicillin resistant Staphylococcus aureus ATCC 27660 infected in iv dosed ICR mouse model of peritonitis assessed as mouse survival administered at 30 mins and 4.5 hrs post infection measured for 48 hrs; type: functional; settings: ATCC 27660, iv
[3] = test system: Bacillus licheniformis; test: Antibacterial activity against Bacillus licheniformis ATCC 12759 incubated for 16 to 20 hrs by microdilution method; type: functional
Outline: (§2)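 CLSI broth microdilution. 2-fold serial dilutions were made in cation-adjusted Mueller–Hinton broth, with 5% lysed horse blood added for Streptococcus strains, in triplicate. Inoculum 5×10^5 CFU/mL. Plates incubated 36 °C for 16–20 h. MIC taken as the lowest concentration visibly inhibiting growth.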

[4] = Cmax in ICR mouse peritonitis model infected with methicillin resistant Staphylococcus aureus ATCC 27660 at 10 mg/kg, po administered as single dose through gavage measured at 1 hr post dose by UPLC analysis; type: ADME, organism-based; set-up: dose 10 mg/kg, route oral; settings: in vivo
[5] = test system: Pseudomonas aeruginosa; test: Antibacterial activity against Pseudomonas aeruginosa […] incubated for 16 to 20 hrs by microdilution method; type: functional; outline: as §2
[6] = test system: Bacillus cereus; test: Antibacterial activity against Bacillus cereus ATCC 13061 incubated for 16 to 20 hrs by microdilution method; type: functional; outline: as §2
[7] = test system: Staphylococcus epidermidis; test: Antibacterial activity against Staphylococcus epidermidis ATCC 35547 incubated for 16 to 20 hrs by microdilution method; type: functional; outline: as §2
[8] = test system: Staphylococcus aureus; test: […] activity against multidrug resistant Staphylococcus aureus ATCC 27660; type: functional; settings: read-out: MBC99.9
[9] = AUC (0 to infinity) in ICR mouse peritonitis model infected with methicillin resistant Staphylococcus aureus ATCC 27660 at 10 mg/kg, iv administered as single dose by UPLC analysis; type: ADME, organism-based; set-up: dose 10 mg/kg, time infinity, route intravenous; settings: ICR, in vivo
[10] = test system: Staphylococcus haemolyticus; test: Antibacterial activity against Staphylococcus haemolyticus ATCC 29970 incubated for 16 to 20 hrs by microdilution method; type: functional
[11] = Drug level in uninfected thighs of ICR mouse neutropenic thigh model of methicillin-resistant Staphylococcus aureus NRS70 infection at 20 mg/kg, sc tid administered every 8 hrs starting from 1 hr post infection and measured 7 hrs post last dose by UPLC analysis; type: ADME, organism-based; settings: read-out: Drug uptake; outline: as §1
[12] = test system: Escherichia coli; test: Antibacterial activity against Escherichia coli ATCC 25922 incubated for 16 to 20 hrs by microdilution method; type: functional; outline: as §2
[13] = Volume of distribution in ICR mouse peritonitis model infected with methicillin resistant Staphylococcus aureus ATCC 27660 at 10 mg/kg, iv administered as single dose measured up to 24 hrs by UPLC analysis; type: ADME, organism-based; settings: ICR, in vivo
[14] = test system: Enterococcus faecalis; test: Antibacterial activity against vancomycin-resistant Enterococcus faecalis 99 clinical isolate incubated for 16 to 20 hrs by microdilution method; type: functional
[15] = test system: Mus musculus; test: Tmax in ICR mouse peritonitis model infected with methicillin resistant Staphylococcus aureus ATCC 27660 at 10 mg/kg, po administered as single dose through gavage by UPLC analysis; type: ADME, organism-based; settings: in vivo
Outline: (§3)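 Female ICR mice, single 10 mg/kg oral gavage in 25% DMSO/55% propylene glycol/20% PBS (2.5 mg/mL); n = 3 per time point; terminal blood 0.5–30 h; plasma protein-precipitated with acetonitrile containing internal standard, quantified by UPLC-UV or MRM against mouse-plasma calibration curve (0–50 μg/mL).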

[16] = test system: Klebsiella aerogenes; test: Antibacterial activity against Enterobacter aerogenes ATCC 35029 incubated for 16 to 20 hrs by microdilution method; type: functional; outline: as §2
[17] = AUC (0 to last) in ICR mouse peritonitis model infected with methicillin resistant Staphylococcus aureus ATCC 27660 at 10 mg/kg, po administered as single dose through gavage measured after 30 hrs by UPLC analysis; type: ADME, organism-based; set-up: dose 10 mg/kg, time 0 - last, route oral; settings: ICR, in vivo; outline: as §3
[18] = test system: HepG2; test: Cytotoxicity against human HepG2 cells incubated for 16 hrs by XTT assay; type: cell-based; settings: HepG2, 16 h
Outline: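 HepG2 cells were tested with an XTT viability read-out, in triplicate. IC50 was obtained by nonlinear regression.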

[19] = Terminal half life in ICR mouse peritonitis model infected with methicillin resistant Staphylococcus aureus ATCC 27660 at 10 mg/kg, iv administered as single dose by UPLC analysis; type: ADME, organism-based; settings: ICR, in vivo, read-out: beta t1/2
[20] = test system: Staphylococcus aureus; test: Antibacterial activity against methicillin-resistant Staphylococcus aureus NRS70 in ICR mouse neutropenic thigh infection model assessed as reduction in bacterial load at 20 mg/kg, sc tid administered every 8 hrs starting from 1 hr post infection and measured 7 hrs post last dose; type: functional, organism-based
Outline: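 Female ICR mice (n = 8 per group) made neutropenic with ip cyclophosphamide 200 mg/kg at 4 days and 1 day pre-infection; 100 μL NRS70 (~1×10^6 CFU/mL in brain–heart infusion) injected im into right thigh; sc doses at 1, 9, 17 h; thighs harvested at 24 h, homogenized, plated in triplicate on LB agar; log10 CFU/g.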

[21] = test system: Streptococcus oralis; test: Antibacterial activity against Streptococcus oralis ATCC 9811 incubated for 16 to 20 hrs by microdilution method; type: functional; outline: as §2
[22] = AUC (0 to last) in ICR mouse peritonitis model infected with methicillin resistant Staphylococcus aureus ATCC 27660 at 10 mg/kg, iv administered as single dose measured up to 8 hrs by UPLC analysis; type: ADME, organism-based; set-up: dose 10 mg/kg, time 0 - last, route intravenous; settings: ICR, in vivo
Outline: (§4)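 Fast PK: female ICR mice (n = 2 per time point) given single tail-vein iv injection at 5, 10 or 20 mg/kg in 25% DMSO/65% propylene glycol/10% water (2.5, 5 or 10 mg/mL); terminal cardiac blood at 5 min, 40 min, 2, 4, 8 h; plasma analysed by UPLC with internal standard calibration.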

[23] = AUC (0 to infinity) in ICR mouse peritonitis model infected with methicillin resistant Staphylococcus aureus ATCC 27660 at 10 mg/kg, po administered as single dose through gavage by UPLC analysis; type: ADME, organism-based; set-up: dose 10 mg/kg, route oral, time infinity; settings: ICR, in vivo; outline: as §3
[24] = test system: Enterococcus faecalis; test: Antibacterial activity against methicillin-susceptible Enterococcus faecalis ATCC 29212 incubated for 16 to 20 hrs by microdilution method; type: functional; outline: as §2
[25] = Terminal half life in ICR mouse peritonitis model infected with methicillin resistant Staphylococcus aureus ATCC 27660 at 10 mg/kg, po administered as single dose through gavage by UPLC analysis; type: ADME, organism-based; settings: ICR, in vivo, read-out: beta t1/2; outline: as §3
[26] = test system: Acinetobacter baumannii; test: Antibacterial activity against Acinetobacter baumannii ATCC 17961 incubated for 16 to 20 hrs by microdilution method; type: functional; outline: as §2
[27] = test system: Staphylococcus aureus; test: Antibacterial activity against mecA-positive multidrug resistant Staphylococcus aureus NRS120 incubated for 16 to 20 hrs by microdilution method; type: functional
[28] = test system: Staphylococcus aureus; test: Antibacterial activity against vancomycin/methicillin-resistant Staphylococcus aureus VRS1 clinical isolate incubated for 16 to 20 hrs by microdilution method; type: functional
[29] = test system: Klebsiella pneumoniae; test: Antibacterial activity against Klebsiella pneumoniae ATCC 700603 incubated for 16 to 20 hrs by microdilution method; type: functional; outline: as §2
[30] = test system: Staphylococcus aureus; test: Antibacterial activity against vancomycin/methicillin-resistant Staphylococcus aureus VRS2 clinical isolate incubated for 16 to 20 hrs by microdilution method; type: functional
[31] = test system: Staphylococcus aureus; test: […] activity against methicillin-resistant Staphylococcus aureus NRS70; type: functional; settings: read-out: MBC99.9
[32] = Clearance in ICR mouse peritonitis model infected with methicillin resistant Staphylococcus aureus ATCC 27660 at 10 mg/kg, iv administered as single dose measured up to 8 hrs by UPLC analysis; type: ADME, organism-based; settings: in vivo; outline: as §4
[33] = test system: Streptococcus pyogenes; test: Antibacterial activity against Streptococcus pyogenes ATCC 49399 incubated for 16 to 20 hrs by microdilution method; type: functional; outline: as §2
[34] = test system: Enterococcus faecium; test: Antibacterial activity against Enterococcus faecium NCTC 7171 incubated for 16 to 20 hrs by microdilution method; type: functional; outline: as §2
[35] = test system: Staphylococcus aureus; test: Antibacterial activity against mecA-positive multidrug resistant Staphylococcus aureus NRS119 incubated for 16 to 20 hrs by microdilution method; type: functional
[36] = Hemolytic activity against human RBC at 64 ug/ml relative to control; type: ADME, cell-based, Erythrocyte; settings: red blood cells, read-out: Activity
Outline: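 Hemolysis was measured at a fixed 64 μg/mL on a 10% red-cell suspension from heparinized human blood. Triton-X served as the positive control, and results are given as percent hemolysis.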

[37] = Protein binding in human plasma at 10 uM after 6 hrs by UPLC based equillibrium dialysis method; type: ADME, cell-free; settings: read-out: PPB (converted)
[38] = test system: Staphylococcus aureus; test: Antibacterial activity against mecA-positive multidrug resistant Staphylococcus aureus COL NRS100 incubated for 16 to 20 hrs by microdilution method; type: functional
[39] = Oral bioavailability in ICR mouse peritonitis model infected with methicillin resistant Staphylococcus aureus ATCC 27660 at 10 mg/kg administered as single dose through gavage by UPLC analysis; type: ADME, organism-based; settings: ICR, in vivo; outline: as §3

N#Cc1ccc(/C=C/c2nc3ccccc3c(=O)n2-c2cccc(C(=O)O)c2)cc1
concentration at 7 h [1]: 1130 ng/mL
ED50 [2]: 9.4 mg/kg
MIC [3]: > 128 µg/mL
Cmax [4]: 1300 ng/mL
MIC [5]: ≥ 16 µg/mL
MIC [6]: > 128 µg/mL
MIC [7]: 1 µg/mL (≈ 2.54 µM)
MBC [8]: 64 µg/mL (≈ 163 µM)
AUC(0-inf) [9]: 24300 ng·h/mL
MIC [10]: 1 µg/mL (≈ 2.54 µM)
concentration at 7 h [11]: 24 ng/mL
MIC [12]: ≥ 16 µg/mL
Vd [13]: 0.3 L/kg
MIC [14]: > 128 µg/mL
Tmax [15]: 1 h
MIC [16]: ≥ 16 µg/mL
AUC(0-t) at 30 h [17]: 6800 ng·h/mL
IC50 [18]: 62.9 µg/mL (≈ 160 µM)
half-life [19]: ≥ 20 h
Activity [20]: inactive
MIC [21]: > 128 µg/mL
AUC(0-t) at 8 h [22]: 19700 ng·h/mL
AUC(0-inf) [23]: 12300 ng·h/mL
MIC [24]: > 128 µg/mL
half-life [25]: > 20 h
MIC [26]: ≥ 16 µg/mL
MIC [27]: 8 µg/mL (≈ 20.3 µM)
MIC [28]: 16 µg/mL (≈ 40.7 µM)
MIC [29]: ≥ 16 µg/mL
MIC [30]: 2 µg/mL (≈ 5.08 µM)
MBC [31]: 32 µg/mL (≈ 81.3 µM)
clearance [32]: 6.9 mL/min/kg
MIC [33]: > 128 µg/mL
MIC [34]: > 128 µg/mL
MIC [35]: 8 µg/mL (≈ 20.3 µM)
hemolysis at 64 ug/ml [36]: < 1%
fraction unbound at 6 h, 10 µM [37]: 0.035
MIC [38]: 16 µg/mL (≈ 40.7 µM)
bioavailability [39]: 50%
